This note sets out measurements from ChEMBL document CHEMBL1933002, “Development and characterization of improved β-lactone-based anti-virulence drugs targeting ClpP” (Bioorg Med Chem, 2012).

Activity calls are given as the source filed them. No cut-off for these calls is given here.

The subject of data set [1] is Staphylococcus aureus. Kind of data set: Growth inhibition of Staphylococcus aureus NCTC 8325 at 1 mM after 9 hrs. Type of data set: functional, organism-based. A digest of the protocol:
(§1)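 Overnight cultures diluted 1:100 in LB (P. aeruginosa, E. coli) or BHB (S. aureus, S. epidermidis, E. faecalis). 100 µL treated with 1 µL of 100 mM lactone stock or DMSO control. Shaken in 96-well plates for 9 h at 37 °C, then OD600 read. Triplicates.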

For data set [2], the system named is Staphylococcus epidermidis. Nature of the data set: Growth inhibition of Staphylococcus epidermidis RP62A at 1 mM after 9 hrs. Type of data set: functional. A digest of the protocol:
as §1

Data set [3] concerns Staphylococcus aureus. Kind of data set: Antivirulence activity against Staphylococcus aureus NCTC 8325-4 in sheep RBC assessed as inhibition of hemolysis in liquid medium by measuring hemolysin level after overnight incubation by spent culture supernatant assay.
Data set [4] has as its target T1, ATP-dependent Clp protease proteolytic subunit (Staphylococcus aureus (strain NCTC 8325), UniProt Q2G036).
T1 sequence (Q2G036 whole entry): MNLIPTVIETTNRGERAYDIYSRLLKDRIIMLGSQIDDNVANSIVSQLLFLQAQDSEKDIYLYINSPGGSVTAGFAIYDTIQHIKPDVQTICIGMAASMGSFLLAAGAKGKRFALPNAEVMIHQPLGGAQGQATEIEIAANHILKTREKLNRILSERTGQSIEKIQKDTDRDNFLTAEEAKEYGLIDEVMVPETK
Nature of the data set: Inhibition of recombinant Staphylococcus aureus NCTC 8325 peptidase activity of clpP expressed in Escherichia coli BL21 after 10 mins using SLY-AMC as substrate by fluorescence assay. A digest of the protocol: (§2)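 Recombinant S. aureus ClpP (Strep-tag purified from E. coli BL21), 2 µg, preincubated 10 min at room temperature with lactone or DMSO in 50 mM MES, 100 mM KCl, pH 7.0. SLY-AMC added at 0.2 mM final, 2% DMSO final. Fluorescence read at ex 340/em 450 nm. At least triplicates; EC50 from curve fitting.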

The test system of another data set is HaCaT. Kind of data set: Cytotoxicity against human HaCaT cells assessed as cell viability after 24 hrs by MTT assay. Type of data set: cell-based. A digest of the protocol: (§3)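 MTT read-out after 24 h exposure. NIH3T3 grown in DMEM (4 mM glutamine) + 10% FCS and plated at 1.5×10^3/well; HaCat grown in calcium-free DMEM (2 mM glutamine) + 10% dialyzed FCS and plated at 4.5×10^3/well. Cells cultured 24 h to 30-40% confluence. Lactones diluted 1:100 from DMSO stocks into fresh medium. MTT added for 2 h, formazan dissolved in DMSO, OD 570 nm minus 630 nm.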
On the technique in general: Tetrazolium dyes change colour on reduction, which living cells bring about.

Data set [5] is described as follows: Cytotoxicity against mouse NIH/3T3 cells assessed as cell viability at 200 to 1000 uM after 24 hrs by MTT assay. Type of data set: cell-based, NIH3T3. The settings on record: read-out: Activity. The procedure, abridged:
(§4)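 NIH3T3 cells in DMEM (4 mM glutamine) + 10% FCS, plated at 1.5×10^3/well and cultured 24 h to 30-40% confluence. Lactones diluted 1:100 from DMSO stocks into fresh medium; cells exposed 24 h. MTT (5 mg/ml stock) added for 2 h, cells lysed in DMSO, OD at 570 nm with 630 nm background subtraction.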

Data set [6] deals with Staphylococcus aureus. Nature of the data set: Antivirulence activity against Staphylococcus aureus NCTC 8325-4 in sheep RBC assessed as inhibition of hemolysis in agar plate by measuring hemolysin level after overnight incubation by serial dilution agar plate assay. Type of data set: functional, organism-based. The procedure, abridged: (§5)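 S. aureus NCTC 8325 inoculated onto 5.5 mm card discs on 5% sheep blood agar plates, together with serial dilutions of β-lactone in DMSO, and incubated overnight at 37 °C. Hemolysis zones were measured and normalized to the DMSO control. Compound stocks were kept in DMSO at -20 °C.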

In a further data set the test system is Pseudomonas aeruginosa. Nature of the data set: Growth inhibition of Pseudomonas aeruginosa PAO1 at 1 mM after 9 hrs. The format is functional, organism-based. The procedure, abridged: as §1
A further data set deals with Enterococcus faecalis. Nature of the data set: Growth inhibition of Enterococcus faecalis OG1RF at 1 mM after 9 hrs. Type of data set: functional. A digest of the protocol: as §1
Data set [7] has as its target T2, ATP-dependent Clp protease proteolytic subunit (Staphylococcus aureus (strain NCTC 8325)) (UniProt Q2G036).
T2 sequence (whole entry): T1 sequence (Q2G036 whole entry)
Nature of the data set: Displacement of U1P from clpP in live Staphylococcus aureus NCTC 8325 cells after 1 hr using rhodamine-azide by SDS PAGE fluorescence analysis.

Data set [8] addresses T2, ATP-dependent Clp protease proteolytic subunit (Staphylococcus aureus (strain NCTC 8325)). Nature of the data set: Inhibition of recombinant Staphylococcus aureus NCTC 8325 peptidase activity of clpP expressed in Escherichia coli BL21 at 10 to 40 uM after 10 mins using SLY-AMC as substrate by fluorescence assay. The procedure, abridged: as §2
Data set [9] deals with NIH3T3. Nature of the data set: Cytotoxicity against mouse NIH/3T3 cells assessed as cell viability up to 1 mM after 24 hrs by MTT assay. The format is cell-based. The settings on record: nih3t3, 24 h. A digest of the protocol: as §4
The next data set has as its system Escherichia coli. Kind of data set: Growth inhibition of Escherichia coli K-12 at 1 mM after 9 hrs. The format is functional, organism-based. The procedure, abridged:
as §1

In data set [10] the test system is NIH3T3. Kind of data set: Cytotoxicity against mouse NIH/3T3 cells assessed as cell viability after 24 hrs by MTT assay. Type of data set: cell-based. The settings on record: NIH3T3, 24 h. A digest of the protocol:
as §3

Data set [11] has as its system Staphylococcus aureus. Nature of the data set: Antivirulence activity against Staphylococcus aureus NCTC 8325-4 in sheep RBC assessed as inhibition of hemolysis in liquid medium by measuring hemolysin level at 100 uM after overnight incubation by spent culture supernatant assay relative to control.
For data set [12], the system named is Staphylococcus aureus. Nature of the data set: Antivirulence activity against Staphylococcus aureus NCTC 8325-4 in sheep RBC assessed as inhibition of hemolysis in blood agar plate by measuring hemolysin level after overnight incubation by serial dilution agar plate assay. The format is functional, organism-based. The procedure, abridged:
as §5

Data set [13] deals with Staphylococcus aureus. Kind of data set: Antivirulence activity against Staphylococcus aureus NCTC 8325 in sheep RBC assessed as inhibition of hemolysis in blood agar plate at 100 uM by measuring hemolysin level after overnight incubation by serial dilution agar plate assay.
For data set [14], the target named is T2, ATP-dependent Clp protease proteolytic subunit (Staphylococcus aureus (strain NCTC 8325)). Kind of data set: Inhibition of recombinant Staphylococcus aureus NCTC 8325 peptidase activity of clpP expressed in Escherichia coli BL21 at 200 to 800 uM after 10 mins using SLY-AMC as substrate by fluorescence assay. A digest of the protocol: as §2

As for `C=CCCCCCCC[C@H]1C(=O)O[C@@H]1CCc1ccccc1` (racemic), the “growth inhibition (GI)” value (with Staphylococcus aureus [1]; in data set [2]; in the data set on Pseudomonas aeruginosa; in the data set with Enterococcus faecalis; with Escherichia coli) was “inactive” throughout. The results for the EC50 (with Staphylococcus aureus [3]; in data set [4]; in the data set on HaCaT) were 11 µM, 3.4 µM and 91 µM, respectively. In addition, the viability at 24 h, up to 1000 µM in data set [5] came out at 80%. Further, the ED50 with Staphylococcus aureus [6] came to 7 nmol. Also, the outcome in data set [7] was Active. For the same compound, the inhibition – broadly, the change of the read-out against control, counted positive when it falls – in data set [8] came out at 30%. Moreover, the Activity entry in the data set with NIH3T3 [9] is reported as “Non-toxic”.
With `C=CCCCCCCC[C@H]1C(=O)O[C@@H]1CCc1cccnc1` (racemic), the EC50 came out at 43 µM in the data set on Staphylococcus aureus [3], 4.5 µM in data set [4], 75 µM with HaCaT and 50 µM in the data set on NIH3T3 [10]. Besides, the ED50 with Staphylococcus aureus [6] came to 15 nmol. In addition, the outcome in data set [7] was Active.
Consider `C=CCCCCCCC[C@H]1C(=O)O[C@@H]1CCCCCNC(=O)c1ccc(N(C)C)cc1` (racemic), for which, in [4], the EC50 came to 5.4 µM. Also, in the data set with Staphylococcus aureus [11], the inhibition at 100 µM was 20%. For the same compound, the outcome in data set [7] was Active. In addition, in the data set with Staphylococcus aureus [12], the outcome was inactive. Also, in data set [8], the inhibition worked out at 70%.
In the case of `C=CCCCCCCCC[C@H]1OC(=O)[C@@H]1CCCCCCCCCNC(=O)OC(C)(C)C` (racemic), the outcome in the data set on Staphylococcus aureus [13] and in the data set on Staphylococcus aureus [12] was inactive. For the same compound, the inhibition result in data set [14] is “inactive”.
In the case of `C=CCCCCCCC[C@H]1C(=O)O[C@@H]1CCCCCCCCCCCNC(=O)OC(C)(C)C` (racemic), the outcome in the data set on Staphylococcus aureus [13] and with Staphylococcus aureus [12] was inactive. Further, the inhibition entry in data set [14] is “inactive”.
As to `CCCCCCCCCCCC[C@H]1C(=O)O[C@@H]1CCc1ccccc1` (racemic), the result with Staphylococcus aureus [13] and in the data set on Staphylococcus aureus [12] was inactive. Further, in [14], the inhibition entry was “inactive”.
